In brackets after ≈: the same amount, converted by molar mass. Activity calls are given as the source filed them. The rule behind the calls is not given here.
Tests used:
[1] = molecular target: T1, Quinolone resistance protein NorA (Staphylococcus aureus) (UniProt P0A0J7); test: Inhibition of NorA efflux pump overexpressed Staphylococcus aureus K2361 assessed as increase in antibacterial activity of berberine at 0.8 ug/mL
T1 sequence (whole entry): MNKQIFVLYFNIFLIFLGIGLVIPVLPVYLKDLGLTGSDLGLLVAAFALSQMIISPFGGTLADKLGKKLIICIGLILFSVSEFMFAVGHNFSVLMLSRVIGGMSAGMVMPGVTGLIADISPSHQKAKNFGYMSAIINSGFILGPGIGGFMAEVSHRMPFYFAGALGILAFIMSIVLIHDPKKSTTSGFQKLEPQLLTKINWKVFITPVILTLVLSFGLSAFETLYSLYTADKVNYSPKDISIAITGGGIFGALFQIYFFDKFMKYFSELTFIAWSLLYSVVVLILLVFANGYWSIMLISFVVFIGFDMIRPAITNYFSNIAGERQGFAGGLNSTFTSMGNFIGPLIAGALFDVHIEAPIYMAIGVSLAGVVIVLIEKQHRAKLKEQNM

[2] = molecular target: T1, Quinolone resistance protein NorA (Staphylococcus aureus); test: Inhibition of NorA efflux pump in NorA knockout Staphylococcus aureus K1758 assessed as drug level required for two fold potentiation of berberine MIC at 1.56 to 100 ug/mL after 20 hrs by serial dilution method
[3] = molecular target: T1, Quinolone resistance protein NorA (Staphylococcus aureus); test: Inhibition of NorA efflux pump in wild type Staphylococcus aureus 8325-4 assessed as drug level required for two fold potentiation of berberine MIC at 1.56 to 100 ug/mL after 20 hrs by serial dilution method
Outline: (§1)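 Checkerboard of serial 2-fold dilutions of berberine chloride against inhibitor, with inhibitor at 1.56–100 µg/mL. Berberine ranges were 12.5–100 µg/mL for 8325-4 and 200–800 µg/mL for K2378. Each agent was also diluted alone. Cells at 5 10^5 CFU/mL (final), 37 °C for 20 h, read at 600 nm; OD <0.05 counted as no growth. Inhibitor MIC is the lowest concentration lowering the berberine MIC at least 2-fold.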

[4] = molecular target: T1, Quinolone resistance protein NorA (Staphylococcus aureus); test: Inhibition of NorA efflux pump in Staphylococcus aureus K2378 overexpressing NorA assessed as drug level required for two fold potentiation of berberine MIC at 1.56 to 100 ug/mL after 20 hrs by serial dilution method; outline: as §1
[5] = test system: Staphylococcus aureus; test: Antibacterial activity against NorA knockout Staphylococcus aureus K1758 after 18 to 20 hrs by serial dilution method; assay type: functional
Outline: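 Compound alone, without berberine: cells at 10^5 CFU/mL in broth, serial 2-fold dilutions of compound, 18–20 h at 37 °C, growth read at 600 nm. MIC is the lowest concentration giving complete growth inhibition. The testing limit was 1000 µM.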

[6] = test system: Staphylococcus aureus; test: Antibacterial activity against wild type Staphylococcus aureus 8325-4 after 18 to 20 hrs by serial dilution method; assay type: functional
Outline: (§2)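 Compound alone, without berberine. Cells at 10^5 CFU/mL inoculated into broth and given serial 2-fold dilutions of compound. Incubated 18–20 h at 37 °C, with growth read as absorbance at 600 nm. MIC is the concentration completely inhibiting growth; testing limit 1000 µM.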

[7] = test system: Staphylococcus aureus; test: Antibacterial activity against Staphylococcus aureus K2378 overexpressing NorA after 18 to 20 hrs by serial dilution method; assay type: functional; outline: as §2
[8] = molecular target: T1, Quinolone resistance protein NorA (Staphylococcus aureus); test: Inhibition of NorA efflux pump in wild type Staphylococcus aureus 8325-4 assessed as ratio of berberine MIC in presence to absence of inhibitor
[9] = molecular target: T1, Quinolone resistance protein NorA (Staphylococcus aureus); test: Inhibition of NorA efflux pump overexpressing Staphylococcus aureus 8325-4 K2378 assessed as ratio of berberine MIC in presence to absence of inhibitor
[10] = molecular target: T1, Quinolone resistance protein NorA (Staphylococcus aureus); test: Inhibition of NorA efflux pump overexpressed Staphylococcus aureus K2361 assessed as increase in antibacterial activity of berberine at 3 ug/mL
[11] = molecular target: T1, Quinolone resistance protein NorA (Staphylococcus aureus); test: Inhibition of NorA efflux pump overexpressed in Staphylococcus aureus 1199B assessed as increase in susceptibility to ciprofloxacin at 1.5 ug/mL by serial broth microdilution method
[12] = test system: Escherichia coli; test: Antibacterial activity against Escherichia coli O157:H7; assay type: functional
Outline: (§3)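 Gram-negative and Gram-positive panel, MIC in µg/mL. Highest concentration tested was 200 µg/mL for E. coli O157:H7 and 100 µg/mL for Clostridium perfringens.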

[13] = test system: Escherichia coli; test: Antibacterial activity against Escherichia coli BW-25113; assay type: functional
Outline: (§4)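 Panel of Gram-negative and Gram-positive non-Clostridium strains, compound alone: MIC in µg/mL, with 200 µg/mL the highest concentration tested.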

[14] = test system: Escherichia coli; test: Antibacterial activity against Escherichia coli UT189; assay type: functional; outline: as §4
[15] = test system: Salmonella typhimurium; test: Antibacterial activity against Salmonella Typhimurium CS132; assay type: functional, Salmonella enterica subsp. enterica serovar Typhimurium; details: Salmonella enterica; outline: as §4
[16] = test system: Pseudomonas aeruginosa; test: Antibacterial activity against Pseudomonas aeruginosa PAO1; assay type: functional; outline: as §4
[17] = test system: Pseudomonas aeruginosa; test: Antibacterial activity against Pseudomonas aeruginosa PA14; assay type: functional; outline: as §4
[18] = test system: Clostridioides difficile; test: Antibacterial activity against Clostridium difficile VP110463; assay type: functional
Outline: (§5)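 Clostridium difficile panel, compound alone: MIC in µg/mL, with 100 µg/mL the highest concentration tested.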

[19] = test system: Clostridioides difficile; test: Antibacterial activity against Clostridium difficile CD196; assay type: functional; outline: as §5
[20] = test system: Clostridioides difficile; test: Antibacterial activity against Clostridium difficile CD2001; assay type: functional; outline: as §5
[21] = test system: Enterococcus faecalis; test: Antibacterial activity against Enterococcus faecalis MMH594; assay type: functional; outline: as §4
[22] = test system: Enterococcus faecalis; test: Antibacterial activity against Enterococcus faecalis V583; assay type: functional; outline: as §4
[23] = test system: Enterococcus faecalis; test: Antibacterial activity against Enterococcus faecalis OG1RF; assay type: functional; outline: as §4
[24] = test system: Clostridium perfringens; test: Antibacterial activity against Clostridium perfringens; assay type: functional; outline: as §3

Row | Compound | Activity [2] | MIC [3] [µM] | MIC [4] | MIC [5] [µM] | MIC [6] [µM] | other results
1 | O=[N+]([O-])c1ccc2[nH]c(-c3cc(OCc4ccccc4)ccc3CO)cc2c1 |  |  |  |  |  | fold change (FC) [1]: > 15
2 | COC(=O)c1ccc(-c2cc3ccccc3[nH]2)cc1 | inactive | 20 | 40 µM | > 1000 | > 1000 | 
3 | COC(=O)c1ccc2[nH]c(-c3ccccc3)cc2c1 | inactive |  |  | > 1000 | > 1000 | Activity [3]: inactive; Activity [4]: inactive
4 | COC(=O)c1ccccc1-c1cc2cc([N+](=O)[O-])ccc2[nH]1 | inactive | 34 | inactive | > 1000 | > 1000 | 
5 | OCc1cccc(-c2cc3ccccc3[nH]2)c1 | inactive | 45 | 45 µM | > 1000 | > 1000 | 
6 | COC(=O)c1ccc(-c2cc3cc([N+](=O)[O-])ccc3[nH]2)cc1 | inactive | 17 | inactive | > 1000 | > 1000 | 
7 | COS(=O)(=O)c1ccc2[nH]c(-c3ccccc3)cc2c1 |  |  |  | 174 (≈ 50 µg/mL) | 174 (≈ 50 µg/mL) | MIC [7]: 174 µM (≈ 50 µg/mL)
8 | N#Cc1ccc2[nH]c(-c3ccccc3)cc2c1 | inactive | 3.6 | 7.1 µM | > 1000 | > 1000 | Ratio [8]: 2; Ratio [9]: 2
9 | COc1ccc2cc3[n+](cc2c1OC)CCc1cc2c(cc1-3)OCO2 [BERBERINE CHLORIDE] |  |  |  | 67 | 269 | MIC [7]: 2150 µM
10 | O=[N+]([O-])c1ccc2[nH]c(-c3ccccc3)cc2c1 |  | 1.3 | 1.3 µM | > 1000 | > 1000 | Activity [10]: Active; MIC [2]: 0.63 µM; Ratio [8]: 2; Ratio [9]: 2; fold change (FC) [11]: 4
11 | OCc1ccccc1-c1cc2ccccc2[nH]1 | inactive | 45 | 45 µM | > 1000 | > 1000 | 
12 | COC(=O)c1cccc(-c2cc3ccccc3[nH]2)c1 |  | 5 | 10 µM | > 1000 | > 1000 | MIC [2]: 40 µM
13 | OCc1ccc(-c2cc3ccccc3[nH]2)cc1 | inactive | 22 | 45 µM | > 1000 | > 1000 | 
14 | c1ccc(-c2cc3ccccc3[nH]2)cc1 [2-PHENYL-1H-INDOLE] | inactive | 65 | 259 µM | > 1000 | > 1000 | Ratio [8]: 4; Ratio [9]: 4
15 | COC(=O)c1ccccc1-c1cc2ccccc2[nH]1 | inactive | 20 | 20 µM | > 1000 | > 1000 | 
16 | O=S(=O)(O)c1ccc2[nH]c(-c3ccccc3)cc2c1 | inactive |  |  | > 1000 | > 1000 | Activity [3]: inactive; Activity [4]: inactive
17 | CCCOS(=O)(=O)c1ccc2[nH]c(-c3ccccc3)cc2c1 |  |  |  | 79.3 (≈ 25 µg/mL) | 79.3 (≈ 25 µg/mL) | MIC [7]: 79.3 µM (≈ 25 µg/mL)
18 | O=[N+]([O-])c1ccc2[nH]c(-c3cccc(CO)c3)cc2c1 |  | 5 | 9 µM | > 1000 | > 1000 | MIC [2]: 9 µM
19 | O=[N+]([O-])c1ccc2[nH]c(-c3ccccc3CO)cc2c1 |  | 47 | 47 µM | > 1000 | > 1000 | MIC [2]: 24 µM
20 | O=C(O)c1ccc2[nH]c(-c3ccccc3)cc2c1 | inactive |  |  | > 1000 | > 1000 | Activity [3]: inactive; Activity [4]: inactive
21 | OCc1ccc2[nH]c(-c3ccccc3)cc2c1 |  |  |  | 14 (≈ 3.13 µg/mL) | 28 (≈ 6.25 µg/mL) | MIC [7]: 28 µM (≈ 6.25 µg/mL); MIC [12]: > 200 µg/mL; MIC [13]: > 200 µg/mL; MIC [14]: > 200 µg/mL; MIC [15]: > 200 µg/mL; MIC [16]: > 200 µg/mL; MIC [17]: > 200 µg/mL; MIC [18]: > 100 µg/mL; MIC [19]: > 100 µg/mL; MIC [20]: > 100 µg/mL; MIC [21]: > 200 µg/mL; MIC [22]: > 200 µg/mL; MIC [23]: > 200 µg/mL; MIC [24]: > 100 µg/mL
22 | O=[N+]([O-])c1ccc2[nH]c(-c3ccc(CO)cc3)cc2c1 |  | 2 | 2 µM | > 1000 | > 1000 | MIC [2]: 5 µM
23 | NS(=O)(=O)c1ccc2[nH]c(-c3ccccc3)cc2c1 | inactive |  |  | > 1000 | > 1000 | Activity [3]: inactive; Activity [4]: inactive
24 | COC(=O)c1cccc(-c2cc3cc([N+](=O)[O-])ccc3[nH]2)c1 |  | 1 | 1 µM | > 1000 | > 1000 | MIC [2]: 0.51 µM
